Laboratory results published in ChEMBL document CHEMBL4014309, “Development of an Acrylate Derivative Targeting the NLRP3 Inflammasome for the Treatment of Inflammatory Bowel Disease” (J Med Chem, 2017).
Where a name gives a salt, the structure may show the parent alone. Active and inactive are the calls of the source. The calls are words filed in the database; no cut-off is given here.

Key:
[1] = Cytotoxicity against human THP1 cells assessed as reduction in cell viability after 72 hrs by MTT assay; assay type: cell-based; settings: THP-1 cells, read-out: TC50
Method in brief: (§1)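 Human THP-1 cells were exposed to 0.1–100 µM for 72 h, and viability was read by MTT. TC50 is the concentration that cuts viability by 50%; percent viable cells at 100 µM is also reported. Mean ± SEM of ≥3 experiments.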

[2] = Cytotoxicity against human THP1 cells assessed as cell viability at 100 uM after 72 hrs by MTT assay; assay type: cell-based; settings: THP-1 cells, read-out: Activity; method in brief: as §1
[3] = target: NACHT, LRR and PYD domains-containing protein 3 (Homo sapiens) (UniProt Q96P20); experiment: Inhibition of recombinant human NLRP3 ATPase assessed as hydrolysis of ATP at 100 uM preincubated for 15 mins followed by addition of ATP measured after 40 mins by ADP-Glo assay
Method in brief: (§2)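 Human recombinant NLRP3 (0.105 µg) in 20 mM Tris-HCl pH 7.8, 133 mM NaCl, 20 mM MgCl2, 3 mM KCl, 0.56 mM EDTA, 0.5% DMSO. Compound (100 or 50 µM) was preincubated 15 min at 37 °C, then ATP (250 µM) was added for 40 min at 37 °C. ADP was read by ADP-Glo luminescence. Result is % inhibition vs vehicle; mean ± SEM, ≥3 experiments.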

[4] = target: NACHT, LRR and PYD domains-containing protein 3 (Homo sapiens) (UniProt Q96P20); experiment: Inhibition of recombinant human NLRP3 ATPase assessed as hydrolysis of ATP at 50 uM preincubated for 15 mins followed by addition of ATP measured after 40 mins by ADP-Glo assay; method in brief: as §2
[5] = target: NACHT, LRR and PYD domains-containing protein 3 (Homo sapiens) (UniProt Q96P20); experiment: Inhibition of recombinant human NLRP3 ATPase assessed as hydrolysis of ATP preincubated for 15 mins followed by addition of ATP measured after 40 mins by ADP-Glo assay; method in brief: as §2
[6] = Cysteamine reactivity of the compound in PBS assessed as second order rate constant for free cysteamine release at 250 uM and pH 7.4 after 90 mins by DTNB reagent based RP-UHPLC analysis
Method in brief: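 Compound (250 µM) was mixed with equimolar cysteamine in pH 7.4 PBS containing 12.5% CH3CN at 37 °C. Free cysteamine was tracked with DTNB at several time points over 90 min. Second-order k2 came from 1/[CAM] = 1/[CAM]0 + kt, using 3–10 points per plot; mean ± SEM of ≥3 experiments.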

[7] = target: NACHT, LRR and PYD domains-containing protein 3 (Homo sapiens) (UniProt Q96P20); experiment: Irreversible inhibition of His-FLAG- tagged NLRP3-ATPase (unknown origin) at 100 uM preincubated for 55 mins followed by compound wash-out and ATP addition measured after 40 mins by ADP-Glo assay
Method in brief: (§3)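 His-FLAG NLRP3 (105 ng/well) captured on anti-FLAG-coated, BSA-blocked wells for 3 h at 4 °C. Compound (100 µM final, 2% DMSO) preincubated 55 min at 37 °C. Wells were washed three times (or not washed), then ATP (250 µM) was added for 40 min at 37 °C. ADP was read by ADP-Glo. Equal protein loading was checked by anti-His ELISA.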

[8] = target: NACHT, LRR and PYD domains-containing protein 3 (Homo sapiens) (UniProt Q96P20); experiment: Inhibition of NLRP3 in PMA-differentiated and LPS-primed human THP1 cells assessed as decrease in ATP-induced pyroptosis measured as LDH activity at 10 uM preincubated for 1 hr followed by ATP addition measured after 1 hr by colorimetric assay relative to control
Method in brief: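 THP-1 cells were PMA-differentiated and LPS-primed, then pretreated with vehicle or compound (10 µM, 1 h). Pyroptosis was triggered with ATP (5 mM). LDH in supernatant was measured colorimetrically 1 h after ATP and expressed as percent decrease versus vehicle, mean ± SEM of ≥3 experiments.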

[9] = target: NACHT, LRR and PYD domains-containing protein 3 (Homo sapiens) (UniProt Q96P20); experiment: Irreversible inhibition of His-FLAG- tagged NLRP3-ATPase (unknown origin) at 100 uM preincubated for 55 mins followed by ATP addition measured after 40 mins by ADP-Glo assay; method in brief: as §3
[10] = test system: Liver; experiment: Drug level in Sprague-Dawley rat liver microsomes treated with INF39 at 100 uM up to 2 hrs by UHPLC-MS analysis; assay type: ADME, microsome
[11] = Metabolic stability in Sprague-Dawley rat liver microsomes at 100 uM after 2 hrs in presence of NADPH-generating system by UHPLC-MS analysis; assay type: ADME, microsome; settings: read-out: Stability
Method in brief: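 Rat liver microsomes (0.5 mg protein/mL) in 100 mM phosphate buffer pH 7.4 with NADPH-generating system, compound 100 µM final (≤2% DMSO), 37 °C, shaking, up to 120 min. Samples were taken at 0, 15, 30, 60 and 120 min and quenched with acetonitrile on ice. Analysis by UHPLC-MS; runs were also done without NADPH system. ≥3 independent repeats.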

[12] = target: NACHT, LRR and PYD domains-containing protein 3 (Mus musculus) (UniProt Q8R4B8); experiment: Inhibition of NLRP3 inflammasome in LPS-primed C57BL/6 mouse bone marrow derived macrophages assessed as reduction in ATP-induced IL-1beta production at 10 to 100 uM preincubated for 1 hr followed by stimulation with ATP measured after 30 mins by ELISA
Method in brief: (§4)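 C57BL/6 bone marrow macrophages, differentiated with 20% L-cell medium, were primed with LPS (1 µg/mL, 3 h). They were then exposed to compound or vehicle for 1 h and stimulated with ATP (5 mM, 30 min). IL-1β released into the medium was measured by ELISA.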

[13] = target: NACHT, LRR and PYD domains-containing protein 3 (Mus musculus) (UniProt Q8R4B8); experiment: Inhibition of NLRP3 inflammasome in LPS-primed C57BL/6 mouse bone marrow derived macrophages assessed as reduction in nigericin-induced pyroptosis at 10 to 100 uM preincubated for 1 hr followed by stimulation with ATP measured after 30 mins by LDH release assay
Method in brief: (§5)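 Bone marrow macrophages from C57BL/6 mice, differentiated with 20% L-cell medium, primed with LPS (1 µg/mL, 3 h). Test agent or vehicle was added for 1 h, then ATP (5 mM, 30 min) or nigericin (10 µM, 30 min). IL-1β in the medium was measured by ELISA. LDH in the medium was measured colorimetrically as % of total cellular LDH.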

[14] = target: NACHT, LRR and PYD domains-containing protein 3 (Mus musculus) (UniProt Q8R4B8); experiment: Inhibition of NLRP3 inflammasome in LPS-primed C57BL/6 mouse bone marrow derived macrophages assessed as reduction in nigericin-induced IL-1beta production at 10 to 100 uM preincubated for 1 hr followed by stimulation with nigericin measured after 30 mins by ELISA; method in brief: as §5
[15] = target: NACHT, LRR and PYD domains-containing protein 3 (Mus musculus) (UniProt Q8R4B8); experiment: Inhibition of NLRP3 inflammasome in LPS-primed C57BL/6 mouse bone marrow derived macrophages assessed as reduction in ATP-induced pyroptosis at 10 to 100 uM preincubated for 1 hr followed by stimulation with ATP measured after 30 mins by LDH release assay; method in brief: as §5
[16] = target: serum albumin (Homo sapiens, UniProt P02768); experiment: Binding affinity to human serum albumin after 5 mins by RP-UHPLC analysis; assay type: ADME; settings: read-out: PB (converted)
[17] = target: NACHT, LRR and PYD domains-containing protein 3 (Mus musculus) (UniProt Q8R4B8); experiment: Inhibition of NLRP3 inflammasome in LPS-primed C57BL/6 mouse bone marrow derived macrophages assessed as reduction in nigericin-induced pyroptosis at 1 to 100 uM preincubated for 1 hr followed by stimulation with ATP measured after 30 mins by LDH release assay; method in brief: as §5
[18] = target: NACHT, LRR and PYD domains-containing protein 3 (Mus musculus) (UniProt Q8R4B8); experiment: Inhibition of NLRP3 inflammasome in LPS-primed C57BL/6 mouse bone marrow derived macrophages assessed as reduction in nigericin-induced IL-1beta production at 1 to 100 uM preincubated for 1 hr followed by stimulation with nigericin measured after 30 mins by ELISA; method in brief: as §5
[19] = target: NACHT, LRR and PYD domains-containing protein 3 (Mus musculus) (UniProt Q8R4B8); experiment: Inhibition of NLRP3 inflammasome in LPS-primed C57BL/6 mouse bone marrow derived macrophages assessed as reduction in ATP-induced IL-1beta production at 1 to 100 uM preincubated for 1 hr followed by stimulation with ATP measured after 30 mins by ELISA; method in brief: as §4
[20] = target: NACHT, LRR and PYD domains-containing protein 3 (Mus musculus) (UniProt Q8R4B8); experiment: Inhibition of NLRP3 inflammasome in LPS-primed C57BL/6 mouse bone marrow derived macrophages assessed as reduction in ATP-induced pyroptosis at 1 to 100 uM preincubated for 1 hr followed by stimulation with ATP measured after 30 mins by LDH release assay
Method in brief: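 LPS-primed (1 µg/mL, 3 h) C57BL/6 bone marrow macrophages were treated with compound or vehicle for 1 h, then given ATP (5 mM, 30 min). LDH in the medium was measured and expressed as percent of total cellular LDH.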

Chain of NACHT, LRR and PYD domains-containing protein 3 (Homo sapiens) (Q96P20 whole entry, the tested form may be a part): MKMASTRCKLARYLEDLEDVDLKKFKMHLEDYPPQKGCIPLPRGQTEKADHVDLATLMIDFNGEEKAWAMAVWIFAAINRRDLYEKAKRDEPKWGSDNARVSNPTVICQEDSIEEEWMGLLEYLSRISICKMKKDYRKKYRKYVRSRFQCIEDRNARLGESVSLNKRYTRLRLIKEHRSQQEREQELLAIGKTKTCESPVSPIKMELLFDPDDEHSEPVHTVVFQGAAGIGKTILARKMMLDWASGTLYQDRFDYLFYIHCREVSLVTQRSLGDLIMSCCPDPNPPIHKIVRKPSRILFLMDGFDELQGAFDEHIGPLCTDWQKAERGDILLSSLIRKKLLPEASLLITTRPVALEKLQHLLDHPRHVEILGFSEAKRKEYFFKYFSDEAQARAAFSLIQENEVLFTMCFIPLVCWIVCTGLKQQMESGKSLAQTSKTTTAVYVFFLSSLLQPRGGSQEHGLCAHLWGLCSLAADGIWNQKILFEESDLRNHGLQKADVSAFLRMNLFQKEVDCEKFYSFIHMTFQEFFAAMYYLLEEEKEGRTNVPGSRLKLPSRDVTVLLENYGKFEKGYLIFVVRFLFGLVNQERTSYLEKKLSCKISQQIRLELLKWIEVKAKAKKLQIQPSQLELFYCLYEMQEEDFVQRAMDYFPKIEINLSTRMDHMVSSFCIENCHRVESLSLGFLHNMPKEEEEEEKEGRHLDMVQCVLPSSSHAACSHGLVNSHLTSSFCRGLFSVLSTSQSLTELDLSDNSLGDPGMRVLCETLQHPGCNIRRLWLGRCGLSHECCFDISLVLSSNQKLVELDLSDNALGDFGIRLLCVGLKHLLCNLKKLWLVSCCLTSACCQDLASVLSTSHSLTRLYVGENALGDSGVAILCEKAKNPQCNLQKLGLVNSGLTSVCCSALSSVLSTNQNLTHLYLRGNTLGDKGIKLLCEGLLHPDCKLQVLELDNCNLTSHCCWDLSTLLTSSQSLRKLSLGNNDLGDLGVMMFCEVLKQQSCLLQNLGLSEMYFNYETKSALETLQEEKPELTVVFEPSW
Chain of NACHT, LRR and PYD domains-containing protein 3 (Mus musculus) (Q8R4B8 whole entry, the tested form may be a part): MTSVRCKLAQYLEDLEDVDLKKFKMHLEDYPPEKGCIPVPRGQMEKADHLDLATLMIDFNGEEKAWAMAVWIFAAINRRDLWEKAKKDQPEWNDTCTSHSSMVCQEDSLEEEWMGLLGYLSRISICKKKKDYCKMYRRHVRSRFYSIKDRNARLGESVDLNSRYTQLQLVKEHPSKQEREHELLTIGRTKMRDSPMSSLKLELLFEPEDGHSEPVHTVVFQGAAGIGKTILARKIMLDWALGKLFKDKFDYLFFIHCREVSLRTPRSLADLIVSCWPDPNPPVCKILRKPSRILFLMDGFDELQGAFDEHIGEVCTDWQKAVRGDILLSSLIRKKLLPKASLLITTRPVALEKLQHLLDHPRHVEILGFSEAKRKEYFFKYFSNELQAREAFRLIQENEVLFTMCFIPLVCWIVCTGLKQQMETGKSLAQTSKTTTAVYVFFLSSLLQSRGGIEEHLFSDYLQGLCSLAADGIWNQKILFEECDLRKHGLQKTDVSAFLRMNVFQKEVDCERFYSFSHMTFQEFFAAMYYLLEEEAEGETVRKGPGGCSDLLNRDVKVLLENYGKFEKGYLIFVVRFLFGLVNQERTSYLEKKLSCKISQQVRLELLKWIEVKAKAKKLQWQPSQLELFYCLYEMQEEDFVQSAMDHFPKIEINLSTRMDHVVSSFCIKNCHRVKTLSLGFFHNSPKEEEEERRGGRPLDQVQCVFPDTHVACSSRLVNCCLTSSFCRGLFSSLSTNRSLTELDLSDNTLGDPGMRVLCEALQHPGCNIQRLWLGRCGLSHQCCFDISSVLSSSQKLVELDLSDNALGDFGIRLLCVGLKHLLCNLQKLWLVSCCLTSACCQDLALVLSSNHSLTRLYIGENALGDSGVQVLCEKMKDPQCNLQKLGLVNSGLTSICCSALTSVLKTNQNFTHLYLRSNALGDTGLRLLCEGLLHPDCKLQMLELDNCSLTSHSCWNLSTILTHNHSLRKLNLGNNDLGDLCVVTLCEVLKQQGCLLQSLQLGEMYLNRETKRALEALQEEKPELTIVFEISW
Chain of serum albumin (P02768 whole entry, the tested form may be a part): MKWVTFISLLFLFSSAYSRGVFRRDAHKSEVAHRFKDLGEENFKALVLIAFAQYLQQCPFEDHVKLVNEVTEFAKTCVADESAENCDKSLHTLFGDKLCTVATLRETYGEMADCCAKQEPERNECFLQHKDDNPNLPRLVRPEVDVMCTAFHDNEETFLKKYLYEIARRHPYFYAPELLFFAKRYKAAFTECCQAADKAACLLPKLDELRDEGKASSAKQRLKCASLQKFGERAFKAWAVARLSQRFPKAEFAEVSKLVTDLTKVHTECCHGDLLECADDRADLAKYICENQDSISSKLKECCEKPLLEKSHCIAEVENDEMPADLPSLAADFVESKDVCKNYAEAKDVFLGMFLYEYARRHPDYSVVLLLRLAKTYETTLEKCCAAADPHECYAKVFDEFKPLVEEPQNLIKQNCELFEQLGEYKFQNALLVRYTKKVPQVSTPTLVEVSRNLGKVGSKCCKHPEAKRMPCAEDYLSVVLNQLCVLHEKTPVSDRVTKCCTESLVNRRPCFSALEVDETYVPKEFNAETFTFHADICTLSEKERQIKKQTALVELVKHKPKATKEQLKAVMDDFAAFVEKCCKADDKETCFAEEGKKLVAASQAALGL

Structure (SMILES) | CC50 at 72 h [1] | viability at 72 h, 100 µM [2] | inhibition [3] | inhibition [4] | inhibition [5] | K [6] | inhibition [8] | Drug metabolism [6] | also measured
C=C(C(=O)OCC)C(OCCC(=O)OCC)c1ccccc1Cl (configuration not stated) | > 100 µM | 95.7% | 56% | 27% | Dose-dependent effect | 0.734 M⁻¹ s⁻¹ | – | – | –
CCOC(=O)C(C)Cc1ccccc1Cl (configuration not stated) | > 100 µM | 86.1% | 12% | inactive | Dose-dependent effect | – | 3.8% | Metabolite not detected | inhibition [7]: inactive; inhibition [9]: 10%
C=C(C(=O)O)C(O)c1ccccc1Cl (configuration not stated) | > 100 µM | 80.7% | 69% | 21% | Dose-dependent effect | – | – | Metabolite not detected | –
C=C(C(=O)OCC)C(OC)c1ccccc1Cl (configuration not stated) | > 100 µM | 78.1% | 60% | 24% | Dose-dependent effect | 1.6 M⁻¹ s⁻¹ | 37.2% | – | –
C=C(C(=O)O)C(O)c1ccc(Cl)cc1Cl (configuration not stated) | > 100 µM | 88.1% | 43% | 11% | Dose-dependent effect | – | 40.2% | Metabolite not detected | –
C=C(Cc1ccccc1Cl)C(=O)O | > 100 µM | 102% | 44% | 22% | Dose-dependent effect | – | 35.8% | Metabolite not detected | Drug metabolism [10]: Metabolite_Detected; remaining at 2 h, 100 µM [11]: > 99%
Cc1ccc(S(=O)(=O)/C=C/C#N)cc1 | 1.5 µM | – | – | – | – | – | – | – | inhibition [12]: Active; inhibition [13]: Active; inhibition [14]: Active; inhibition [15]: Active
CCOC(=O)C1=CCOC1c1ccccc1Cl (configuration not stated) | – | – | – | – | Dose-dependent effect | 8.18 M⁻¹ s⁻¹ | – | – | –
C=C(C(=O)OCC)C(O)c1ccc(Cl)cc1Cl (configuration not stated) | 68.3 µM | – | 35% | 19% | Dose-dependent effect | 1.34 M⁻¹ s⁻¹ | 74.4% | – | –
C=C(C(=O)OCC)C(O)c1ccccc1Cl (configuration not stated) | 65 µM | – | 72% | 32% | Dose-dependent effect | 0.824 M⁻¹ s⁻¹ | 80.9% | – | fraction unbound at 5 min [16]: 0.35
O=[N+]([O-])/C=C/c1ccc2c(c1)OCO2 | 3.2 µM | – | – | – | – | 2.5 M⁻¹ s⁻¹ | – | – | –
COC(=O)/C=C/C(=O)OC [DIMETHYL FUMARATE] | 95.5 µM | – | inactive | inactive | – | 39 M⁻¹ s⁻¹ | 65.2% | – | inhibition [17]: Active; inhibition [18]: Active; inhibition [19]: Active; inhibition [20]: Active
C=C(C(=O)OCC)C(OC(C)=O)c1ccccc1Cl (configuration not stated) | 33.3 µM | – | – | – | – | 56.2 M⁻¹ s⁻¹ | – | – | –
C=C(C(=O)OCC)C(OCCC(=O)OCC)c1ccc(Cl)cc1Cl (configuration not stated) | > 100 µM | 87.7% | – | 10% | – | 0.292 M⁻¹ s⁻¹ | – | – | –
CC(Cc1ccccc1Cl)C(=O)O (configuration not stated) | > 100 µM | 98.7% | 15% | inactive | – | – | 5.2% | Metabolite not detected | –
